Source: ChEMBL document CHEMBL1828568, “Novel imaging agents for β-amyloid plaque based on the N-benzoylindole core” (Bioorg Med Chem Lett, 2011)

Assay: Displacement of [125I]TZDM from amyloid beta (1 to 40) aggregates after 2 hrs by gamma counting
In short: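 Competition binding against [125I]TZDM as radiolabeled standard, using Aβ1–40 aggregates; run in triplicate, results as mean ± SD.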

| Ki | Compound |
| --- | --- |
| 10.2 nM | COc1ccc(/C=C/C(=O)n2ccc3cc(I)ccc32)cc1 |
| 68.2 nM | COc1ccc2c(ccn2C(=O)/C=C/c2ccccc2)c1 |
